Assay results: the M2OR odorant receptor database

Experiments:
[1] = molecular target: T1, OR51E1 (Homo sapiens) (UniProt Q8TCB6); details: stereoisomer not certain
T1 sequence (whole entry): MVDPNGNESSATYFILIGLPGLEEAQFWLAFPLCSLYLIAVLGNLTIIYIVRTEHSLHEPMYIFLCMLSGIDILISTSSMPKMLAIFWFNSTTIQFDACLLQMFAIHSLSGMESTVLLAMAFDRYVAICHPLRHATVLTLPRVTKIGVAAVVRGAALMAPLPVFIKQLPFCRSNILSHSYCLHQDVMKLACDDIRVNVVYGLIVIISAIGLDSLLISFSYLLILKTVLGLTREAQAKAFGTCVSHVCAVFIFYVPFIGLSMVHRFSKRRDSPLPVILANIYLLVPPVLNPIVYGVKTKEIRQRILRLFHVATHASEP
Summary of the method: (§1)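 Whether a receptor–molecule pair is responsive (active) rests on the original authors' judgment that its measured signal was statistically different from baseline. Pairs without that judgment are non-responsive (inactive). Sources used varied assay methods, commonly transient luciferase assays in mammalian cell lines.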

[2] = molecular target: T2, OR51E2 (Homo sapiens) (UniProt Q9H255); details: stereoisomer not certain
T2 sequence (whole entry): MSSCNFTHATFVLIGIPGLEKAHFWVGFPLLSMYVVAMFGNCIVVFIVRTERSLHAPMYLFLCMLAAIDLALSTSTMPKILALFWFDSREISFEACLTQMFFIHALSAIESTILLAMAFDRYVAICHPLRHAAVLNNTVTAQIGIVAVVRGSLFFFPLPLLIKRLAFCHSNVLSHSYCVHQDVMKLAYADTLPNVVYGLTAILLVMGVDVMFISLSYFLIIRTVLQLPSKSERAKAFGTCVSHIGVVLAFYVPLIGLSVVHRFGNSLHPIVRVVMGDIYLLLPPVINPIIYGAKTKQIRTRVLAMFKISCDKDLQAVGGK
Summary of the method: as §1
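Further: active if original authors judged signal statistically different from baseline.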

Row | SMILES | odorant receptor agonist call [1] | odorant receptor agonist call [2]
1 | CCCCC(C)=O | inactive | inactive
2 | CCCCCC(=O)CC | inactive | inactive
3 | CC(=O)C=CC1=C(C)CCCC1(C)C |  | inactive
4 | CC(C)=CCCC(C)=CCO | inactive | inactive
5 | CC12CCC(CC1=O)C2(C)C (stereo not given) | inactive | inactive
6 | CCCCCCCO | inactive | inactive
7 | CCCCCCCC(=O)[O-].[H+] | inactive | inactive
8 | CCCCCCCCO | inactive | inactive
9 | CC(=O)Oc1ccccc1 | inactive | inactive
10 | CCCCCOC(=O)CCCCC | inactive | inactive
11 | CCCCCCCCS | inactive | inactive
12 | CCCCCCCCCC(=O)[O-].[H+] | inactive | inactive
13 | CCCCCCO | inactive | inactive
14 | CCCCCCCCC(=O)O | active | inactive
15 | CCCC(C)=O | inactive | inactive
16 | CCC(=O)O | inactive | active
17 | CCCCCCC(C)=O | inactive | inactive
18 | C=C(C)C1CCC(C)C(=O)C1 (stereo not given) | inactive | inactive
19 | O=c1ccc2ccccc2o1 | inactive | inactive
20 | O=C1CCOc2ccccc21 | inactive | inactive
21 | CCCCCCCCCCO | inactive | inactive
22 | CCCCCCOC(C)=O | inactive | inactive
23 | CCC(=O)C(=O)CC | inactive | inactive
